Common to all, as to conditions: stereoisomer not certain
One assay has as its target T1, OR13C2 (Homo sapiens) (UniProt Q8NGS9).
T1 sequence (whole entry): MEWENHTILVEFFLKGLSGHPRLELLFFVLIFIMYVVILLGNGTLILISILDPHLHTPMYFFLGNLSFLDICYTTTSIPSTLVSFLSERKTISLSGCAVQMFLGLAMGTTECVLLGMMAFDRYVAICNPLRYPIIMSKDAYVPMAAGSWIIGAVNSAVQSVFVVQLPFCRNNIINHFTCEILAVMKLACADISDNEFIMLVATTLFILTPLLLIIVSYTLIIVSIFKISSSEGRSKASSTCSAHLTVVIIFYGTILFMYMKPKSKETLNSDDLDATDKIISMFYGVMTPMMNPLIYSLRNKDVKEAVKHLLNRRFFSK
The procedure, abridged:
(§1)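 Transient luciferase assays in mammalian cell lines were common, though methods varied by source. The values come from published papers and their supplementary material, with extra details from the original authors when needed. Responsive refers to a measured signal the original authors judged statistically different from baseline, and non-responsive (inactive) to the remainder.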

In the next assay the target is T2, OR13C3 (Homo sapiens) (UniProt Q8NGS6).
T2 sequence (whole entry): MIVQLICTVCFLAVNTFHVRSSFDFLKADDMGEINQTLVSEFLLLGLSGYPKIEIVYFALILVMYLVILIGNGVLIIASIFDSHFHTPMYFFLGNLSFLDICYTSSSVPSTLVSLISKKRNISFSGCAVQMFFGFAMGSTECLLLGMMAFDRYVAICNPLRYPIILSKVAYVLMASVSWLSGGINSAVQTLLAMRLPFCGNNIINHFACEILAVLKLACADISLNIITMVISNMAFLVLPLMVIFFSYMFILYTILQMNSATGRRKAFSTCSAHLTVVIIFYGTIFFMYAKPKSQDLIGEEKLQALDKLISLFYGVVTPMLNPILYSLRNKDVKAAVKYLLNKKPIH
The procedure, abridged:
as §1

The target of the next assay is T3, OR13C4 (Homo sapiens) (UniProt Q8NGS5).
T3 sequence (whole entry): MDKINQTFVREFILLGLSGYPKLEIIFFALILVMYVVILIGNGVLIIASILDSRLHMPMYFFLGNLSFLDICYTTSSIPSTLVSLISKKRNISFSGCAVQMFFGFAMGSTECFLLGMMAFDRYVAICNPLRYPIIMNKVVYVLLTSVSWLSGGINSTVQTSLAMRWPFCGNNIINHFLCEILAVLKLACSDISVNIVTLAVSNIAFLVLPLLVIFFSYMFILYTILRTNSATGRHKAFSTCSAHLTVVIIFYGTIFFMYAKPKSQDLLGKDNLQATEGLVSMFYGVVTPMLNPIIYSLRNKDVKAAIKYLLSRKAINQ
In a few lines:
as §1

A further assay has as its target T4, OR13C5 (Homo sapiens) (UniProt Q8NGS8).
T4 sequence (whole entry): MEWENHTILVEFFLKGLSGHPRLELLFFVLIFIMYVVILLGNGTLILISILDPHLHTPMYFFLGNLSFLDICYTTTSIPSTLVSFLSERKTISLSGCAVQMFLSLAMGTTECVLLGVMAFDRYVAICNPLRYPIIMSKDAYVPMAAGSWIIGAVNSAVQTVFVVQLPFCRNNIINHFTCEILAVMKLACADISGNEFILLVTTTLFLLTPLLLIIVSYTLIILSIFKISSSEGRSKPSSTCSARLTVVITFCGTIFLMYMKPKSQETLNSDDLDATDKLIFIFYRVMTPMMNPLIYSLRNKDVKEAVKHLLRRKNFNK
The procedure, abridged: as §1

A further assay concerns the target T5, OR13C8 (Homo sapiens) (UniProt Q8NGS7).
T5 sequence (whole entry): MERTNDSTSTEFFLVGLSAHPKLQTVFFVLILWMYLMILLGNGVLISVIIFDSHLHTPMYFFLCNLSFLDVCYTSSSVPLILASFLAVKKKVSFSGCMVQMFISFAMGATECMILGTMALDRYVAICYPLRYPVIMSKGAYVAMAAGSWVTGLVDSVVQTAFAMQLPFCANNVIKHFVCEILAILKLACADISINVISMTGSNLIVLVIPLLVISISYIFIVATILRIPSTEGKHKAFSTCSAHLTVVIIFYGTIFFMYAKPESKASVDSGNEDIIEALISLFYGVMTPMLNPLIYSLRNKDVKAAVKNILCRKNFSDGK
The procedure, abridged: as §1

The next assay addresses T6, OR13C9 (Homo sapiens) (UniProt Q8NGT0).
T6 sequence (whole entry): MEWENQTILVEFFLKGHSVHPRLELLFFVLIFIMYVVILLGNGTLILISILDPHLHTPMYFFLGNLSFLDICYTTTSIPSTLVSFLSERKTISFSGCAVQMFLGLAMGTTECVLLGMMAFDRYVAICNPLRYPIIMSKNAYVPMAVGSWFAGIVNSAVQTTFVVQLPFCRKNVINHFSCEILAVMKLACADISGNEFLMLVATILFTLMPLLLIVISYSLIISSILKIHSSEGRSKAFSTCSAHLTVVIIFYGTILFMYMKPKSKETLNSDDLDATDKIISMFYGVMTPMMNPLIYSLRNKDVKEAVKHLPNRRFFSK
The procedure, abridged: as §1

The next assay addresses T7, OR13D1 (Homo sapiens) (UniProt Q8NGV5).
T7 sequence (whole entry): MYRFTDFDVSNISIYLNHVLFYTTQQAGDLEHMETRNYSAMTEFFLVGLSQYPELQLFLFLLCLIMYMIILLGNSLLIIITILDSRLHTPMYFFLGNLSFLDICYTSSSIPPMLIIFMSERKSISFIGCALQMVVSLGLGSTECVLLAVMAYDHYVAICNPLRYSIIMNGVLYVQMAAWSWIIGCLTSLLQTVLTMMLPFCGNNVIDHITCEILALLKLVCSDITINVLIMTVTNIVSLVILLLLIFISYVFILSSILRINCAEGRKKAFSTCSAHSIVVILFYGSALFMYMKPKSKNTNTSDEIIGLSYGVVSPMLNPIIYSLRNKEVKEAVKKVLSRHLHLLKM
The procedure, abridged: as §1

The target in another assay is T8, OR13F1 (Homo sapiens) (UniProt Q8NGS4).
T8 sequence (whole entry): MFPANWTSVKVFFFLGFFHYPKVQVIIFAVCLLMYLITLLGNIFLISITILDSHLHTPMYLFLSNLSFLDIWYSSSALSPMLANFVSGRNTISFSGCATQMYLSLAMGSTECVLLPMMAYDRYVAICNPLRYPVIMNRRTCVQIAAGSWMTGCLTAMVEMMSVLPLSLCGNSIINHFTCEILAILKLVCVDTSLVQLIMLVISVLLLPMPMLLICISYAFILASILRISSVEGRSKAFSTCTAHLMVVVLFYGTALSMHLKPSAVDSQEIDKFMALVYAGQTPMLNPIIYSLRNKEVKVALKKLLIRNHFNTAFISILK
The procedure, abridged: as §1

In a further assay the target is T9, OR13G1 (Homo sapiens) (UniProt Q8NGZ3).
T9 sequence (whole entry): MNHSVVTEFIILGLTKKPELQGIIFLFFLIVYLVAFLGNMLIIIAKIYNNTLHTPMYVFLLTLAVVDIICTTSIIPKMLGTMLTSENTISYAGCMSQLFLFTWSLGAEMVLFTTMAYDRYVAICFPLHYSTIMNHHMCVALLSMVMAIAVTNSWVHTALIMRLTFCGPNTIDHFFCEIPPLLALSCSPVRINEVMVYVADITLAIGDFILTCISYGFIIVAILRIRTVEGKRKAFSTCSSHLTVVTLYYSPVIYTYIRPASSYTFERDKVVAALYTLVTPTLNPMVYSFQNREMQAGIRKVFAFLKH
The procedure, abridged: as §1

Experimental findings from the M2OR odorant receptor database are described below.
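Further: active if original authors judged signal statistically different from baseline.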

On to `CCCCCC(S)C(C)CO` (centres undefined), for which the “odorant receptor agonist call” value in the assay with OR13C2 (Homo sapiens), with OR13C3 (Homo sapiens), with OR13C4 (Homo sapiens), in the assay with OR13C5 (Homo sapiens), in the assay with OR13C8 (Homo sapiens) and with OR13D1 (Homo sapiens) was “inactive” in each case. Besides, the “odorant receptor agonist call” value with OR13F1 (Homo sapiens) and with OR13G1 (Homo sapiens) was “inactive” in each case. Also, in the assay with OR13C9 (Homo sapiens), the “odorant receptor agonist call” value is “active”.
